Published values collected from several papers.
Lines come from different studies, so protocols differ.
RPS6KA2: Ribosomal protein S6 kinase alpha-2 (RPS6KA2, Homo sapiens, UniProt Q15349)
RPS6KA2 C-terminal kinase domain: Ribosomal protein S6 kinase alpha-2, C-terminal kinase domain (RPS6KA2, Homo sapiens, UniProt Q15349)
RPS6KA2 N-terminal kinase domain: Ribosomal protein S6 kinase alpha-2, N-terminal kinase domain (RPS6KA2, Homo sapiens, UniProt Q15349)

CNCc1ccc(-c2cc(-c3nc(-c4ccc(S(=O)(=O)C(C)C)cc4)cnc3N)on2)cc1  inhibition (RPS6KA2; enzyme activity; inhibitor; 2 µM): 49%
CCCOc1ccc(OC)c(F)c1C(=O)c1ccc(C(=O)N[C@@H]2CNC[C@H]2NC(=O)c2ccc3[nH]ncc3c2)cc1  remaining activity (RPS6KA2; enzyme activity; inhibitor; 10 µM): 6%
CN(C)c1ncc(F)c(-c2cnn3ncccc23)n1  remaining binding (RPS6KA2 C-terminal kinase domain; binding; competition with immobilised ligand; 1 µM): 97%
Cc1ccc(Nc2nccc(N(C)c3ccc4c(C)n(C)nc4c3)n2)cc1S(N)(=O)=O  inhibition (RPS6KA2; enzyme activity; inhibitor; 0.3 µM): 27%
CC(C)(C)c1nc(-c2cccc(NS(=O)(=O)c3c(F)cccc3F)c2F)c(-c2ccnc(N)n2)s1  remaining activity (RPS6KA2; enzyme activity; inhibitor; radiometric; 1 µM): 81%
C[C@H]1CCN(c2nccc(-c3cnn4ncccc34)n2)C1  remaining binding (RPS6KA2 C-terminal kinase domain; binding; competition with immobilised ligand; 1 µM): 100%
O=C(NCCCC1CCCCC1)c1ccc(CNC(=O)c2cnn(-c3ccccc3)c2C(F)(F)F)cc1  remaining binding (RPS6KA2 C-terminal kinase domain; cell-free assay; competition with immobilised ligand; 0.1 µM): 96%
CC1CCCN1c1nccc(-c2cnn3ncccc23)n1 (stereo not shown)  remaining binding (RPS6KA2 C-terminal kinase domain; binding; competition with immobilised ligand; 1 µM): 100%
NS(=O)(=O)c1cc(NC(=O)C2(c3ccccc3Cl)CC2)ccc1Oc1cccc(Cl)c1  remaining binding (RPS6KA2 C-terminal kinase domain; cell-free assay; competition with immobilised ligand; 1 µM): 100%
Cc1ccc(C(=O)Nc2ccc(CN3CCN(C)CC3)c(C(F)(F)F)c2)cc1C#Cc1cnc2cccnn12  remaining activity (RPS6KA2; enzyme activity; inhibitor; 23.5 nM): 100%
F[C@@H]1CCN(c2nccc(-c3cnn4ncccc34)n2)C1  remaining binding (RPS6KA2 N-terminal kinase domain; binding; competition with immobilised ligand; 1 µM): 93%
O=C(O)[C@@H]1[C@@H](Cn2nnc3ccccc3c2=O)CC[C@H]1C(=O)c1ccc(OCCC2CCOCC2)cc1  remaining binding (RPS6KA2 C-terminal kinase domain; cell-free assay; competition with immobilised ligand; 1 µM): 100%
N[C@H]1CCN(c2nccc(-c3cnn4ncccc34)n2)C1  remaining binding (RPS6KA2 C-terminal kinase domain; binding; competition with immobilised ligand; 1 µM): 91%
CO[C@@H](C)c1c(Nc2ccc([C@H](N(C)C(=O)C3CCS(=O)(=O)CC3)C(F)(F)F)cc2)cnc2cc(Cl)nn12  remaining binding (RPS6KA2 C-terminal kinase domain; cell-free assay; competition with immobilised ligand; 1 µM): 79%
Cc1cc(NC(=O)c2cccc3cc(-c4cccc5[nH]nc(N)c45)ccc23)ccc1F  activity vs control (RPS6KA2; enzyme activity; inhibitor; 0.1 µM): 95%
COc1ccnn2ncc(-c3ccnc(N(C)C)n3)c12  remaining binding (RPS6KA2 N-terminal kinase domain; binding; competition with immobilised ligand; 1 µM): 74%
O=c1nc(-c2ccccn2)sc2ccccc12  remaining binding (RPS6KA2 N-terminal kinase domain; binding; competition with immobilised ligand; 1 µM): 100%
COc1cc(Cl)c(C(=O)N[C@@H](CN[C@H]2CC[C@@H](N)CC2)Cc2ccc(C#N)cc2)cc1-c1ccc(CN[C@H](C)c2ccc(C)cc2)o1  remaining activity (RPS6KA2; enzyme activity; inhibitor; 1 µM): 106%
c1cnn2ncc(-c3ccnc(N4CCC45COC5)n3)c2c1  remaining binding (RPS6KA2 N-terminal kinase domain; binding; competition with immobilised ligand; 1 µM): 95%
Cn1cc(Cl)c2c(Oc3c(F)cc(Nc4cc(Cl)nc(N)n4)cc3F)ccnc21  remaining binding (RPS6KA2 N-terminal kinase domain; cell-free assay; competition with immobilised ligand; 0.1 µM): 95%
CCN(CC)c1ccc(C2=NNC(=O)CC2C)cc1[N+](=O)[O-] (stereo not shown)  remaining activity (RPS6KA2; enzyme activity; inhibitor; 10 µM): 98%
COc1ccc2c(O[C@@H]3C[C@H]4C(=O)N[C@]5(C(=O)O)CC5/C=C\CCCCC[C@H](NC(=O)OC5CCCC5)C(=O)N4C3)cc(-c3csc(NC(=O)C(C)C)n3)nc2c1C (stereo partly shown)  remaining binding (RPS6KA2 N-terminal kinase domain; cell-free assay; competition with immobilised ligand; 1 µM): 100%
Nc1ncnc2occ(-c3ccc(NC(=O)Nc4cc(C(F)(F)F)ccc4F)cc3)c12  remaining signal (RPS6KA2 C-terminal kinase domain; cell-free assay; inhibitor; 20 µM): 2.3%
CCS(=O)(=O)c1cc2cc(C[C@](O)(CC(C)(C)c3ccc(F)cc3C(N)=O)C(F)(F)F)[nH]c2cn1  remaining binding (RPS6KA2 N-terminal kinase domain; cell-free assay; competition with immobilised ligand; 1 µM): 100%
COc1cc2ncnc(Nc3ccc(Oc4ccccc4)cc3C)c2cc1OC  inhibition (RPS6KA2; enzyme activity; inhibitor; 1 µM): 3%
